{"source": "ChEMBL document CHEMBL1777792", "about": "“Synthesis and evaluation of indole-based new scaffolds for antimicrobial activities--identification of promising candidates” (Bioorg Med Chem Lett, 2011)", "key": {"Candida albicans [1]": {"test_system": "Candida albicans", "assay": "Antifungal activity against Candida albicans in yeast extract-peptone-glucose medium at 300 ug/ml after 48 hrs by disc diffusion assay in presence of 0.01% of sodium dodecylsulphate", "assay_type": "functional", "details": "read-out: DIZ", "method_in_brief": "(§1)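 C. albicans cells at a set number were spread on YEPD agar, either plain or containing the cell-wall disruptant named in the line (SDS, Congo red or calcofluor white). Compound solution, or the reference solvent as control, was spotted onto 0.5 cm discs placed on the lawn. Plates were incubated at 30 °C and the inhibition zone diameter was measured.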"}, "Candida albicans [2]": {"test_system": "Candida albicans", "assay": "Antifungal activity against Candida albicans in yeast extract-peptone-glucose medium at 300 ug/ml after 48 hrs by disc diffusion assay in presence of 150 ug/ml of congo red", "assay_type": "functional", "method_in_brief": "as §1"}, "Candida albicans [3]": {"test_system": "Candida albicans", "assay": "Antifungal activity against Candida albicans in yeast extract-peptone-glucose medium at 300 ug/ml after 48 hrs by disc diffusion assay in presence of […]", "assay_type": "functional", "method_in_brief": "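This is a C. albicans disc diffusion on YEPD agar containing rhodamine 6G, a substrate of the Cdr1p/Cdr2p ATP-dependent efflux pumps, to test for enhanced R6G toxicity. A set number of cells was spread, and 0.5 cm discs were spotted with compound solution or reference solvent. Plates were incubated at 30 °C and the zone diameter was measured.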"}, "Escherichia coli [4]": {"test_system": "Escherichia coli", "assay": "Antibacterial activity against Escherichia coli harboring ampicillin-resistance gene encoding plasmid at 300 ug/ml after 24 hrs by disc diffusion assay", "assay_type": "functional", "details": "read-out: DIZ", "method_in_brief": "(§2)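 Disc diffusion used an E. coli strain carrying a plasmid that encodes an ampicillin-resistance gene. Inhibition zone diameters were recorded and compared against the corresponding solvent controls.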"}, "Candida albicans [5]": {"test_system": "Candida albicans", "assay": "Antifungal activity against Candida albicans in yeast extract-peptone-glucose medium at 500 ug/ml after 48 hrs by disc diffusion assay in presence of 150 ug/ml of congo red", "assay_type": "functional", "method_in_brief": "(§3)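 Disc diffusion on YEPD agar containing a cell-wall-disrupting agent (SDS, Congo red or calcofluor white) and spread with a set number of C. albicans cells. Compound and reference solvent spotted on 0.5 cm discs. Incubated at 30 °C, then inhibition zone diameter measured against solvent.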"}, "Candida albicans [6]": {"test_system": "Candida albicans", "assay": "Antifungal activity against Candida albicans in yeast extract-peptone-glucose medium at 500 ug/ml after 48 hrs by disc diffusion assay", "assay_type": "functional", "details": "read-out: DIZ", "method_in_brief": "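Solid-phase assay on YEPD agar spread with a set number of C. albicans cells. Compound solution and reference solvent spotted onto 0.5 cm discs. Plates incubated at 30 °C, and inhibition zone diameter measured against solvent control.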"}, "Escherichia coli [7]": {"test_system": "Escherichia coli", "assay": "Antibacterial activity against Escherichia coli harboring ampicillin-resistance gene encoding plasmid at 500 ug/ml after 24 hrs by disc diffusion assay", "assay_type": "functional", "details": "read-out: DIZ", "method_in_brief": "as §2"}, "Candida albicans [8]": {"test_system": "Candida albicans", "assay": "Antifungal activity against Candida albicans in yeast extract-peptone-glucose medium at 500 ug/ml after 48 hrs by disc diffusion assay in presence of 0.01% of sodium dodecylsulphate", "assay_type": "functional", "details": "read-out: DIZ", "method_in_brief": "as §3"}, "Candida albicans [9]": {"test_system": "Candida albicans", "assay": "Antifungal activity against Candida albicans in yeast extract-peptone-glucose medium at 500 ug/ml after 48 hrs by disc diffusion assay in presence of 100 ug/ml of calcofluor white", "assay_type": "functional", "method_in_brief": "as §3"}, "Candida albicans [10]": {"test_system": "Candida albicans", "assay": "Antifungal activity against Candida albicans in yeast extract-peptone-glucose medium at 500 ug/ml after 48 hrs by disc diffusion assay in presence of rhodamine 6G"}, "Candida albicans [11]": {"test_system": "Candida albicans", "assay": "Antifungal activity against Candida albicans in yeast extract-peptone-glucose medium at 374 ug/ml after 48 hrs by disc diffusion assay in presence of rhodamine 6G"}, "Candida albicans [12]": {"test_system": "Candida albicans", "assay": "Antifungal activity against Candida albicans in yeast extract-peptone-glucose medium at 374 ug/ml after 48 hrs by disc diffusion assay in presence of 150 ug/ml of congo red", "assay_type": "functional", "method_in_brief": "as §3"}, "Escherichia coli [13]": {"test_system": "Escherichia coli", "assay": "Antibacterial activity against Escherichia coli harboring ampicillin-resistance gene encoding plasmid at 250 ug/ml after 24 hrs by disc diffusion assay", "assay_type": "functional", "details": "read-out: DIZ", "method_in_brief": "as §2"}, "Candida albicans [14]": {"test_system": "Candida albicans", "assay": "Antifungal activity against Candida albicans in yeast extract-peptone-glucose medium at 374 ug/ml after 48 hrs by disc diffusion assay in presence of 0.01% of sodium dodecylsulphate", "assay_type": "functional", "details": "read-out: DIZ", "method_in_brief": "as §3"}, "Candida albicans [15]": {"test_system": "Candida albicans", "assay": "Antifungal activity against Candida albicans in yeast extract-peptone-glucose medium at 250 ug/ml after 48 hrs by disc diffusion assay in presence of 100 ug/ml of calcofluor white", "assay_type": "functional", "method_in_brief": "as §1"}, "Candida albicans [16]": {"test_system": "Candida albicans", "assay": "Antifungal activity against Candida albicans in yeast extract-peptone-glucose medium at 250 ug/ml after 48 hrs by disc diffusion assay in presence of 150 ug/ml of congo red", "assay_type": "functional", "method_in_brief": "as §1"}, "Candida albicans [17]": {"test_system": "Candida albicans", "assay": "Antifungal activity against Candida albicans in yeast extract-peptone-glucose medium at 250 ug/ml after 48 hrs by disc diffusion assay", "assay_type": "functional", "details": "read-out: DIZ", "method_in_brief": "as §1"}, "Candida albicans [18]": {"test_system": "Candida albicans", "assay": "Antifungal activity against Candida albicans in yeast extract-peptone-glucose medium at 250 ug/ml after 48 hrs by disc diffusion assay in presence of rhodamine 6G"}, "Candida albicans [19]": {"test_system": "Candida albicans", "assay": "Antifungal activity against Candida albicans in yeast extract-peptone-glucose medium at 250 ug/ml after 48 hrs by disc diffusion assay in presence of 0.01% of sodium dodecylsulphate", "assay_type": "functional", "details": "read-out: DIZ", "method_in_brief": "as §1"}, "Candida albicans [20]": {"test_system": "Candida albicans", "assay": "Antifungal activity against Candida albicans in synthetic dextrose minimal medium after 48 hrs by ELISA based serial dilution method"}, "Candida albicans [21]": {"test_system": "Candida albicans", "assay": "Antifungal activity against Candida albicans in yeast extract-peptone-glucose medium at 300 ug/ml after 48 hrs by disc diffusion assay", "assay_type": "functional", "details": "read-out: DIZ", "method_in_brief": "as §1"}, "Candida albicans [22]": {"test_system": "Candida albicans", "assay": "Antifungal activity against Candida albicans in yeast extract-peptone-glucose medium at 375 ug/ml after 48 hrs by disc diffusion assay in presence of 0.01% of sodium dodecylsulphate", "assay_type": "functional", "details": "read-out: DIZ", "method_in_brief": "as §1"}, "Candida albicans [23]": {"test_system": "Candida albicans", "assay": "Antifungal activity against Candida albicans in yeast extract-peptone-glucose medium at 375 ug/ml after 48 hrs by disc diffusion assay in presence of 100 ug/ml of calcofluor white", "assay_type": "functional", "method_in_brief": "as §1"}, "Candida albicans [24]": {"test_system": "Candida albicans", "assay": "Antifungal activity against Candida albicans in yeast extract-peptone-glucose medium at 375 ug/ml after 48 hrs by disc diffusion assay in presence of rhodamine 6G"}, "Candida albicans [25]": {"test_system": "Candida albicans", "assay": "Antifungal activity against Candida albicans in yeast extract-peptone-glucose medium at 375 ug/ml after 48 hrs by disc diffusion assay", "assay_type": "functional", "details": "read-out: DIZ", "method_in_brief": "as §1"}, "Candida albicans [26]": {"test_system": "Candida albicans", "assay": "Antifungal activity against Candida albicans in yeast extract-peptone-glucose medium at 375 ug/ml after 48 hrs by disc diffusion assay in presence of 150 ug/ml of congo red", "assay_type": "functional", "method_in_brief": "as §1"}}, "data": [{"compound": "O=C(C(=O)N1CCCCC1)c1cn(Cc2ccc(Cn3cc(C(=O)C(=O)N4CCCCC4)c4ccccc43)cc2)c2ccccc12", "values": [{"measurement": "zone of inhibition at 300 µg/mL", "setting": "Candida albicans [1]", "result": 7.5, "unit": "mm"}, {"measurement": "diameter of the inhibition zone (DIZ)", "setting": "Candida albicans [2]", "result": 7.5, "unit": "mm"}, {"measurement": "diameter of the inhibition zone (DIZ)", "setting": "Candida albicans [3]", "result": 6, "unit": "mm"}, {"measurement": "zone of inhibition at 300 µg/mL", "setting": "Escherichia coli [4]", "result": 9, "unit": "mm"}]}, {"compound": "O=C(C(=O)N1CCCCC1)c1cn(CCCn2cc(C(=O)C(=O)N3CCCCC3)c3cc(Br)ccc32)c2ccc(Br)cc12", "values": [{"measurement": "diameter of the inhibition zone (DIZ)", "setting": "Candida albicans [5]", "result": 9.5, "unit": "mm"}, {"measurement": "zone of inhibition at 500 µg/mL", "setting": "Candida albicans [6]", "result": 6, "unit": "mm"}, {"measurement": "zone of inhibition at 500 µg/mL", "setting": "Escherichia coli [7]", "result": 9, "unit": "mm"}, {"measurement": "zone of inhibition at 500 µg/mL", "setting": "Candida albicans [8]", "result": 8, "unit": "mm"}, {"measurement": "diameter of the inhibition zone (DIZ)", "setting": "Candida albicans [9]", "result": 6.5, "unit": "mm"}, {"measurement": "diameter of the inhibition zone (DIZ)", "setting": "Candida albicans [10]", "result": 7.5, "unit": "mm"}]}, {"compound": "O=C(C(=O)N1CCCCC1)c1cn(CCCn2cc(C(=O)C(=O)N3CCCCC3)c3ccccc32)c2ccccc12", "values": [{"measurement": "diameter of the inhibition zone (DIZ)", "setting": "Candida albicans [11]", "result": 6.5, "unit": "mm"}, {"measurement": "diameter of the inhibition zone (DIZ)", "setting": "Candida albicans [12]", "result": 6.5, "unit": "mm"}, {"measurement": "zone of inhibition at 250 µg/mL", "setting": "Escherichia coli [13]", "result": 9.5, "unit": "mm"}, {"measurement": "zone of inhibition at 374 µg/mL", "setting": "Candida albicans [14]", "result": 7.5, "unit": "mm"}]}, {"compound": "O=C(C(=O)N1CCOCC1)c1cn(Cc2ccc(Cn3cc(C(=O)C(=O)N4CCOCC4)c4ccccc43)cc2)c2ccccc12", "values": [{"measurement": "diameter of the inhibition zone (DIZ)", "setting": "Candida albicans [15]", "result": 6, "unit": "mm"}, {"measurement": "diameter of the inhibition zone (DIZ)", "setting": "Candida albicans [16]", "result": 6, "unit": "mm"}, {"measurement": "zone of inhibition at 250 µg/mL", "setting": "Escherichia coli [13]", "result": 10.5, "unit": "mm"}, {"measurement": "zone of inhibition at 250 µg/mL", "setting": "Candida albicans [17]", "result": 6.5, "unit": "mm"}, {"measurement": "diameter of the inhibition zone (DIZ)", "setting": "Candida albicans [18]", "result": 6, "unit": "mm"}, {"measurement": "zone of inhibition at 250 µg/mL", "setting": "Candida albicans [19]", "result": 6.5, "unit": "mm"}]}, {"compound": "O=C(NCc1ccccc1)C(=O)c1cn(CCCn2cc(C(=O)C(=O)NCc3ccccc3)c3ccccc32)c2ccccc12", "values": [{"measurement": "diameter of the inhibition zone (DIZ)", "setting": "Candida albicans [15]", "result": 7, "unit": "mm"}, {"measurement": "IC50", "setting": "Candida albicans [20]", "result": 121, "unit": "µM"}, {"measurement": "diameter of the inhibition zone (DIZ)", "setting": "Candida albicans [16]", "result": 8, "unit": "mm"}, {"measurement": "zone of inhibition at 250 µg/mL", "setting": "Escherichia coli [13]", "result": 12, "unit": "mm"}, {"measurement": "zone of inhibition at 250 µg/mL", "setting": "Candida albicans [17]", "result": 9, "unit": "mm"}, {"measurement": "diameter of the inhibition zone (DIZ)", "setting": "Candida albicans [18]", "result": 7, "unit": "mm"}, {"measurement": "zone of inhibition at 250 µg/mL", "setting": "Candida albicans [19]", "result": 8.5, "unit": "mm"}]}, {"compound": "Clc1ccc(COC(Cn2ccnc2)c2ccc(Cl)cc2Cl)c(Cl)c1", "note": "(centres undefined) [MICONAZOLE]", "values": [{"measurement": "zone of inhibition at 300 µg/mL", "setting": "Candida albicans [21]", "result": 12, "unit": "mm"}]}, {"compound": "O=C(C(=O)N1CCCC1)c1cn(CCCCCn2cc(C(=O)C(=O)N3CCCC3)c3ccccc32)c2ccccc12", "values": [{"measurement": "zone of inhibition at 500 µg/mL", "setting": "Escherichia coli [7]", "result": 8, "unit": "mm"}, {"measurement": "zone of inhibition at 375 µg/mL", "setting": "Candida albicans [22]", "result": 6, "unit": "mm"}, {"measurement": "diameter of the inhibition zone (DIZ)", "setting": "Candida albicans [23]", "result": 5.5, "unit": "mm"}, {"measurement": "diameter of the inhibition zone (DIZ)", "setting": "Candida albicans [24]", "result": 6.5, "unit": "mm"}, {"measurement": "zone of inhibition at 375 µg/mL", "setting": "Candida albicans [25]", "result": 5.5, "unit": "mm"}, {"measurement": "diameter of the inhibition zone (DIZ)", "setting": "Candida albicans [26]", "result": 8, "unit": "mm"}]}]}
